CFTR F508del cor: F508del CFTR correction, initial screen, CFBE line, single point; CFBE cells, YFP halide quenching; stimulated with forskolin plus potentiator P3; % fluorescence drop versus neutral controls; activity (quench increase), % at 7.58 µM; hit rate 0.36% among 350,000;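 active = mean added fluorescence quench of at least 8% versus neutral control, with both replicates also reaching 8%; inconclusive = only one of the mean or replicate conditions met; inactive = mean below 8% and not both replicates reaching 8%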;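 note: cells transiently co-express mutant CFTR-F508del with the halide-sensitive YFP; corrector assay measuring rescue of mutant channel to the surface after 24 h compound exposure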
FN deposition inh: inhibitors of fibronectin matrix deposition, primary screen, AH1F cells, Alexa488-fibronectin fluorescence, plate reader | AH1F fibroblasts, overnight | inhibition, % at 12.6 µM | hit rate 0.086% among 350,000;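 active = mean inhibition across replicates of 30% or more, regardless of how many single replicates reach that level; inconclusive = mean under 30% yet at least half of replicates reach 30%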;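 note: positive control wells lacked labelled fibronectin entirely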
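Material: AH1F fibroblast monolayer depositing Alexa488-labelled fibronectin into matrix / Amount: 10000 AH1F cells per well / Signal: fluorescence 485/525 nm / Medium: DMEM, 2% serum / Compound: single dose, pinned / Incubation: 1 h cell adhesion before compound, then overnight fibronectin incubation / Reagent: Alexa488-FN, 24 nM final / Read-out: inhibition of fibronectin deposition signal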
PAX8 reporter: inhibitors of PAX8-driven TPO luciferase reporter, primary screen, RMG-I cells, single concentration; inhibition, % at 12.6 µM; SteadyGlo, 24 h; hit rate 1.2% among 360,000;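 active = mean replicate inhibition at least 60% with every replicate also reaching 60%; inconclusive = only one of the two criteria is met; inactive = mean below 60% and not all replicates reaching 60%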;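 note: luciferase light reporting Pax8 driven TPO promoter activity; plate controls were median of neutral control wells for no effect and mitoxantrone controls for full effect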
EWS-Fli inh: EWS/Fli-driven NR0B1 reporter inhibitors, primary screen, A673 cells, NR0B1 luciferase, luminescence, MLPCN library; viability-normalised; inhibition, % at 12.6 µM; hit rate 0.67% among 350,000; AID 651661, 2012;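 active = mean inhibition of at least 50% after viability correction, with every replicate also passing that limit; inconclusive = mean reaches 50% but only one of two replicates passes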;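 note: firefly luciferase signal divided by Alamar Blue viability fluorescence both relative to DMSO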
Env fusion inh: inhibitors of HIV-1 Env-driven cell-cell fusion, primary screen, HeLa-JRFL effector, CEM21 target cells, luciferase | inhibition, % at 12.3 µM | hit rate 1.1% among 360,000 | AID 651610, 2012;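 active = mean replicate inhibition score of at least 50 and every replicate individually at or above 50; inconclusive = only one of the two criteria met; inactive = mean below 50 and not all replicates reaching 50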;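 note: 0% = plate neutral controls and 100% = maraviroc near 300 nM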
PGC1a acetyl inh: inhibitors of PGC1a acetylation signal, primary screen, cell-based, U2OS, AlphaScreen, inhibitor mode; AlphaScreen anti-acetyl-lysine; with virally co-expressed GCN5 acetyltransferase; inhibition, % at 15.6 µM; AID 651687, 2012; hit rate 0.17% among 350,000;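 active = every replicate shows inhibition of at least 40%; inconclusive = mean inhibition at least 40% but some replicate below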;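 note: 0% = neutral control wells and 100% = positive control wells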
* hit, by the source's call; ? = inconclusive; . = not tested or not shown; ! = not active in a repeat; [ ] = dose if it differs, or a comment. An excerpt weighted towards active compounds, which were near 2.3% of everything screened.

SMILES	CFTR F508del cor	FN deposition inh	PAX8 reporter	EWS-Fli inh	Env fusion inh	PGC1a acetyl inh
O=C(O)C[C@@H]1C=C[C@H](NC(=O)Nc2ccccc2)[C@@H](CO)O1	-1	-3	-3	-1	-4[16.7 µM]	6
C[C@H](O)C#Cc1ccc2c(c1)O[C@@H](CN(C)C(=O)C1CC1)[C@H](C)CN([C@@H](C)CO)S2(=O)=O	-1	6	.	-6	-12[16.7 µM]	-2
C[C@@H]1CN([C@@H](C)CO)C(=O)c2cc(NC(=O)Nc3ccccc3)ccc2O[C@@H](C)CCCCO[C@H]1CN(C)Cc1ccc(C(F)(F)F)cc1	1	-3	72*	12	10[16.7 µM]	-3
COc1ccc(NC(=O)c2c(Nc3ccccc3)sc(C(=O)c3ccc(F)cc3)c2N)cc1	.	-1	89*	.	91*	0
O=C(C[C@H]1CC[C@H]2[C@@H](COC[C@H](O)CN2C(=O)Nc2ccc(Cl)c(Cl)c2)O1)NCc1ccc(F)cc1	-2	4	4	-9	.	5
C[C@H](CO)N1C[C@H](C)[C@@H](CN(C)Cc2ccncc2)Oc2cc(-c3ccccc3F)ccc2S1(=O)=O	2	-3	.	39	38[16.7 µM]	-5
O=C1c2oc3ccccc3c(=O)c2C(c2cccc(Br)c2)N1Cc1ccco1 (stereo unspecified)	.	2	.	.	55*	.
Cn1c(=O)c2c(nc(Br)n2Cc2ccccc2Cl)n(C)c1=O	.	.	.	.	.	-2
COc1ccccc1NC(=O)c1oc2ccccc2c1NC(=O)c1cc(OC)c(OC)c(OC)c1	-1	.	.	60*	.	4
N#Cc1ccc2nc(-c3ccc(CN4CCC(c5nc6ccccc6[nH]5)CC4)cc3)c(-c3ccccc3)nc2c1	-1	23	78*	18	28	.
C[C@H](CO)N1C[C@H](C)[C@@H](CN(C)C(=O)Nc2cccc3ccccc23)OCCCC[C@H](C)Oc2ccc(NS(=O)(=O)c3ccccc3)cc2C1=O	-3	-11	33	18	32[16.7 µM]	-20
C[C@@H]1CN([C@@H](C)CO)C(=O)c2cc(NC(=O)Cc3ccccc3)ccc2O[C@@H](C)CCCCO[C@@H]1CN(C)Cc1ccc(C(F)(F)F)cc1	1	.	97*	8	31[16.7 µM]	-17
O=C(C[C@@H]1C[C@H]2c3cc(NC(=O)Nc4ccccc4)ccc3O[C@H]2[C@H](CO)O1)NCc1ccncc1	2	-3	-8	-6	20[16.7 µM]	-1
CCc1ccc(OCC(=O)NC(NC(=S)Nc2ccc(Cl)cc2)C(Cl)(Cl)Cl)cc1 (stereo unspecified)	-2	0	82*	19	.	.
CCOc1cc(/C=C/C(=O)NCCc2ccc(S(N)(=O)=O)cc2)ccc1OCC(C)C	3	10	2	-4	2	8
C[C@H]1CCCCO[C@@H](CN(C)C)[C@@H](C)CN([C@@H](C)CO)C(=O)c2cc(NC(=O)Nc3ccc(C(F)(F)F)cc3)ccc2O1	0	.	88*	-6	9[16.7 µM]	12
CC=Cc1ccc2n(c1=O)C[C@H]1[C@H](CO)[C@@H](C(=O)N(C)C)N(CCC)[C@@H]21 (mixture of isomers)	2	.	.	-5	.	2
COc1ccc(CN(C)C[C@H]2Oc3ccc(NC(=O)Nc4c(C)noc4C)cc3CC(=O)N([C@H](C)CO)C[C@@H]2C)cc1	1	-2	-17	.	.	3
O=C(Nc1ccc(Cl)cn1)C1CCCN1S(=O)(=O)c1ccc(Cl)cc1 (stereo unspecified)	.	.	.	.	.	2
COc1ccc(NC(=O)Nc2ccc3c(c2)[C@H]2C[C@@H](CC(=O)N(C)C)O[C@@H](CO)[C@H]2O3)cc1	-2	1	.	0	.	-1
COc1ccc(NC(=O)c2ccc([N+](=O)[O-])o2)cc1	-11	-6	76*	-27	-6	-42
O=[N+]([O-])c1cc(Br)c(Nc2ccccc2)c([N+](=O)[O-])c1	1	-13	84*	30	-406	.
COc1ccc(C(C)(O)c2nc(-c3ccccc3C)cs2)cc1 (stereo unspecified)	-3	9	29	60*	-19	-15
Cn1c(=O)c2cc(NC(=O)NCc3ccc(F)cc3)ccc2n1C/C=C/c1ccccc1	1	15	25	56*	-44	.
O=C(Nc1cc(F)ccc1F)N1CC(=O)N2[C@@H](CO)[C@H](c3ccc(C#CC4CCCCC4)cc3)[C@@H]2C1	9.9*	.	12	-10	.	20
SMILES	CFTR F508del cor	FN deposition inh	PAX8 reporter	EWS-Fli inh	Env fusion inh	PGC1a acetyl inh
CCOc1ccc(NC(=O)c2ccc(F)c(S(=O)(=O)N3CCN(c4ccccn4)CC3)c2)cc1	.	4	.	.	57*	.
C/C=C/c1ccc([C@@H]2[C@H](CO)N(CC3CC3)C23CN(S(=O)(=O)CC)C3)cc1	-4	2	.	.	.	.
C[C@@H]1CCCCO[C@H](CN(C)C(=O)Nc2ccc(C(F)(F)F)cc2)[C@H](C)CN([C@@H](C)CO)C(=O)c2cc(NC(=O)c3ccccc3)ccc2O1	-3	.	16	-6	73*[16.7 µM]	.
COCC#Cc1ccc2c(c1)O[C@H](CN(C)C(=O)c1ccccc1)[C@@H](C)CN([C@@H](C)CO)S2(=O)=O	0	.	.	17	14[16.7 µM]	1
O=C(O)c1ccc(NC2=C/C(=N/S(=O)(=O)c3ccccc3)c3ccccc3C2=O)cc1	.	.	80*	27	?	4
COc1cc2c(-c3ccccc3)c(C)oc2cc1/C=N/NC(N)=S	8.1*	16	24	28	-10	-10
CCC/C(=C1/c2ccccc2C(=O)N1c1ccccc1)c1ccc(O[C@@H]2CCCCO2)cc1	-3	10	19	3	29	-17
CS(=O)(=O)N1[C@@H]2CN(CC(F)(F)F)C[C@H]1C2c1ccc(Br)cc1 (stereo partly specified)	.	2	.	.	.	.
COc1ccccc1C(=O)Nc1nc2ccccc2[nH]1	1	1	129*	92*	73*	.
C=CCC[C@H](Cc1ccc(F)cc1)C(=O)OC[C@@H](NC(=O)[C@@H](CC=C)CC(=O)N(CCO)Cc1ccccc1)C(C)(C)C	2	-15	64*	14	72*	.
S=c1nc[nH]c2nc[nH]c12	3	2	75*!	36	-230	19
C[C@H](NC(=O)[C@@H]1[C@@H](CO)[C@@H]2Cn3c(cccc3=O)[C@H]1N2C(=O)C1CCCC1)c1ccccc1	3	-7	.	-14	.	.
C[C@H](CO)N1C[C@H](C)[C@H](CN(C)Cc2cccc3c2OCCCO3)OCc2ccccc2-c2c(n(C)c3ccccc23)C1=O	1	-13	-10	2	.	-13
COc1ccc(C(CCNC(C)c2ccccc2)c2ccc(F)cc2)cc1 (stereo unspecified)	.	13	81*	.	35	-10
C[C@H]1CN(C)C(=O)Cc2cc(N)ccc2O[C@@H]1CN(C)C(=O)OC(C)(C)C	.	-7	.	.	.	.
CC(C)(C)n1nnnc1C(c1cccs1)N(Cc1cccnc1)Cc1ccccc1Cl (stereo unspecified)	.	.	.	.	36	-9
CC(=O)c1cccc(NC(=O)c2cnn3ccccc23)c1	5	-6	-111	-62	-195	.
CC1=CC(C)(C)N(S(=O)(=O)c2ccc(C)cc2)c2cc(C)ccc21	.	.	.	.	.	-40
O=C(Nc1cccc(F)c1)N1CCCCN2[C@@H](CO)[C@@H](c3ccc(-c4ccccc4F)cc3)[C@@H]2C1	-1	.	114*	43	.	-8
